# Published values collected from several papers.
# Protocols differ between the studies behind these lines.
# Matrix: plasma
# Route: oral
Structure (SMILES),species,dose,notes,Vd/F
c1cnc2ccc(Nc3nc(NC4CC4)c4nc[nH]c4n3)cc2c1,human,100 mg/m²,patients,163 L
COc1ccc([C@@H]2CN(C(=O)[C@@H](O)CO)C[C@@]2(C)[C@@H](C)O)cc1OC1CN(c2ccc(C)cn2)C1,human,0.1 mg,"single dose, healthy volunteers",23.8 L
NC[C@@](O)(c1ccc(Cl)cc1)c1ccc(-c2cn[nH]c2)cc1,human,5 mg,patients,1400 L
C[C@@H](c1ccc2nccn2c1)n1nnc2ncc(-c3cnn(C)c3)nc21,human,200 mg,,310 L
CCOc1ccc(Cc2cc([C@@H]3O[C@H](CO)[C@@H](O)[C@H](O)[C@H]3O)ccc2Cl)cc1,human,10 mg,"multiple doses, steady state",320 L
Cc1cc(Nc2cc(N3CCN(C)CC3)nc(/C=C/c3ccccc3)n2)n[nH]1,human,120 mg/m²,"multiple doses, patients",847 L
CC(C)(Sc1ccncc1-c1ccc(C#N)c2ccccc12)C(=O)O,male human,5 mg,"single dose, fasted, healthy volunteers",419 L
N#CN1C[C@H](n2nc(-c3ccc(Oc4ccc(Cl)cn4)cc3)c(C(N)=O)c2N)CCC12CC2,human,600 mg,fed,1230 L
COc1cc(C(=O)NC2CCN(C)CC2)c(F)cc1Nc1ncc(C(F)(F)F)c(Oc2cccc3c2C(=O)N(C)C3)n1,human,10 mg,"multiple doses, once daily, patients",776 L
C[C@@]1(c2cc(NC(=O)c3ccc(C#N)cn3)ccc2F)C=CSC(N)=N1,human,90 mg,single dose,240 L
CO[C@H]1CC[C@H](N2C(=O)CNc3ncc(-c4ccc(C(C)(C)O)nc4)nc32)CC1,human,60 mg,patients,236 L
